In ChEMBL document CHEMBL4406918, “Inhibitory Effects of Multivalent Polypeptides on the Proliferation and Metastasis of Breast Cancer Cells” (ACS Med Chem Lett, 2019):
Activity calls are given as the source filed them. The rule behind the calls is not given here.

Assays:
4T1 [1] = assay: Antiproliferative activity against mouse 4T1 cells incubated for 24 hrs by MTT assay; assay type: functional, cell-based; conditions: 4T1, 24 h
Method in brief: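 MTT viability assay on 4T1 cells after 24 h treatment. Concentrations included 0.1 mM and 0.2 mM, and IC50 was taken from the viability curve. Mean ± SD, n = 6.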

Erythrocyte = assay: Hemolytic activity in BALB/c mouse RBC at 3.2 mM incubated for 2 hrs by UV-Vis spectrophotometric analysis; assay type: ADME, cell-based; conditions: 3200 µM
Method in brief: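 Hemolysis assay on red blood cells with dendrimers up to 3.2 mM. Result is expressed as hemolysis rate, with under 5% taken as acceptable.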

4T1 [2] = assay: Induction of cell death in mouse 4T1 cells incubated for 24 hrs by PI staining based inverted microscopic method; assay type: functional
Method in brief: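 Live–dead staining of 4T1 cells after 24 h exposure to 0.4 mM, read by PI staining. A 0.8 mM level was also examined.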

4T1 [3] = assay: Induction of cell cycle arrest in mouse 4T1 cells assessed as accumulation at G0/G1 phase at 10^-3 mM incubated for 24 hrs by PI staining based flow cytometric analysis (reference value: 37.78%); assay type: functional
4T1 [4] = assay: Induction of cell cycle arrest in mouse 4T1 cells assessed as accumulation at S phase at 10^-3 mM incubated for 24 hrs by PI staining based flow cytometric analysis (Rvb =42.35%); assay type: functional; conditions: at 0.001 mM
4T1 [5] = assay: Induction of cell cycle arrest in mouse 4T1 cells assessed as accumulation at G2/M phase at 10^-3 mM incubated for 24 hrs by PI staining based flow cytometric analysis (reference value: 19.82%); assay type: functional
4T1 [6] = assay: Induction of apoptosis in mouse 4T1 cells assessed as viable cells at 10^-3 mM incubated for 24 hrs by Annexin V-FITC/PI based FACS analysis (reference value: 92.2%); assay type: functional; conditions: 4T1, 24 h, read-out: Activity
4T1 [7] = assay: Induction of apoptosis in mouse 4T1 cells assessed as early apoptotic cells at 10^-3 mM incubated for 24 hrs by Annexin V-FITC/PI based FACS analysis (reference value: 0.76%); assay type: functional
4T1 [8] = assay: Induction of apoptosis in mouse 4T1 cells assessed as late apoptotic cells at 10^-3 mM incubated for 24 hrs by Annexin V-FITC/PI based FACS analysis (reference value: 6.62%); assay type: functional
4T1 [9] = assay: Induction of apoptosis in mouse 4T1 cells assessed as necrotic cells at 10^-3 mM incubated for 24 hrs by Annexin V-FITC/PI based FACS analysis (reference value: 0.47%); assay type: functional
4T1 [10] = assay: Inhibition of cell migration in mouse 4T1 cells assessed as wound closure rate at 10^-5 mM measured up to 36 hrs by inverted optical microscopic method based wound healing assay (reference value: 82%); assay type: functional; design: scale not given: the % may be the effect or the level left; conditions: at 10 nM
4T1 [11] = assay: Inhibition of cell migration in mouse 4T1 cells assessed as migration frequency at 10^-5 mM incubated for 24 hrs by crystal violet staining based transwell assay relative to control; assay type: functional; design: scale not given: the % may be the effect or the level left
Method in brief: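 Transwell migration assay on 4T1 cells after 24 h treatment. Rate was quantified from cell numbers on the underside of the porous membrane. Mean ± SD, n = 3.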

4T1 [12] = assay: Inhibition of metastasis in mouse 4T1 cells assessed as formation of pseudopods at 10^-5 mM incubated for 24 hrs by SEM analysis; assay type: functional, cell-based
Method in brief: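 4T1 cells treated 24 h, then imaged by scanning electron microscopy for pseudopod formation. Dendrimers were tested at 0.2 mM and the reference at 10–5 mM.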

4T1 [13] = assay: Inhibition of metastasis in mouse 4T1 cells assessed as disruption in F-actin arrangement at 10^-5 mM incubated for 24 hrs by Hoechst 33342 staining based confocal laser scanning microscopic method; assay type: functional, cell-based
Method in brief: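 After 24 h treatment, 4T1 cells were stained with Alexa Fluor 488 phalloidin for F-actin and Hoechst 33342 for nuclei, then imaged by fluorescence microscopy to assess cytoskeleton and cell morphology.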

4T1 [14] = assay: Antitumour activity against mouse 4T1 cells xenografted in BALB/c mouse assessed as increase in cytotoxic tumor cell death at 10 mg/kg administered intratumorally and measured after 24 days by H and E staining based inverted optical microscopic method; assay type: functional, organism-based
Method in brief: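 BALB/c mice bearing subcutaneous 4T1 tumours received 6 doses at 10 mg/kg body weight, matched for YSL monomer molar amount, with saline as control. Tumour sections were stained for H&E, CD31, Ki-67 and TUNEL. n = 5.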

4T1 [15] = assay: Antiinvasive activity in mouse 4T1 cells assessed as cell invasion rate at 10^-5 mM incubated for 24 hrs by crystal violet staining based matrigel invasion assay relative to control; conditions: 4T1, 24 h

In the case of CC(=O)O[C@H]1C(=O)[C@@]2(C)[C@H]([C@H](OC(=O)c3ccccc3)[C@]3(O)C[C@H](OC(=O)[C@H](O)[C@@H](NC(=O)c4ccccc4)c4ccccc4)C(C)=C1C3(C)C)[C@]1(OC(C)=O)CO[C@@H]1C[C@@H]2O [PACLITAXEL], the IC50 (4T1 [1]) is reported as 1 µM, the Activity (Erythrocyte) is reported as “Non-Toxic” and the Activity (4T1 [2]) is reported as “Dose-dependent effect”. For the same compound, the Activity (4T1 [3]) was 42.35%, the Activity (4T1 [4]) was 44.64% and the Activity (4T1 [5]) was 13.02%. The viability at 1 µM (4T1 [6]) was 61.7%, the Activity (4T1 [7]) was 0.77% and the Activity (4T1 [8]) was 36.9%. It also gave an Activity (4T1 [9]) of 0.62%, an Activity (4T1 [10]) of 43% and an Activity (4T1 [11]) of 30%. The inhibition (4T1 [12]) was “inactive”, the inhibition (4T1 [13]) was “Active” and the Activity (4T1 [14]) was “Active”. It also gave an invasion rate at 0.01 µM (4T1 [15]) of 34%.
